Key:
[1] = target: T1, Tyrosine-protein phosphatase non-receptor type 1 (Homo sapiens) (UniProt P18031); assay: Inhibitory activity against human protein tyrosine phosphatase 1B (PTP1B) at a concentration of 1 uM
T1 sequence (whole entry): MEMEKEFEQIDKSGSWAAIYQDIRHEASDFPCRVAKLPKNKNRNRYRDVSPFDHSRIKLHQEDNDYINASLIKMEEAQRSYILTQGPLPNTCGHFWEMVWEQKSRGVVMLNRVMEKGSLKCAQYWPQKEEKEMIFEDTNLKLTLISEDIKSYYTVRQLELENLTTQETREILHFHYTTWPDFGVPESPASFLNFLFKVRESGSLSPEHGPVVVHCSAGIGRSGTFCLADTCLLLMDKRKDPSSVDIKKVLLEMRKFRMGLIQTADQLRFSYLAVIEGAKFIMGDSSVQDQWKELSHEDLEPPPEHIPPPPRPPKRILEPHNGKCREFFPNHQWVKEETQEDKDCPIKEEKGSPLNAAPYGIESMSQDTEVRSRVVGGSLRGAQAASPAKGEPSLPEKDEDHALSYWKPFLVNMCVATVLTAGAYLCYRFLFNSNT
Procedure, shortened: (§1)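 Purified recombinant human enzyme constructs; PTP1B is a C-terminally truncated soluble form, tested alongside LAR and SHP-2. Activity is read as the initial rate of p-nitrophenyl phosphate (pNPP) hydrolysis and reported as percent inhibition. PTP1B is tested at 100, 10 and 1 µM, or 10 and 1 µM in the salicylate series; LAR and SHP-2 at 100 µM.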

[2] = target: T1, Tyrosine-protein phosphatase non-receptor type 1 (Homo sapiens); assay: Inhibitory activity against human protein tyrosine phosphatase 1B (PTP1B) at a concentration of 10 uM; procedure, shortened: as §1
[3] = target: T2, Tyrosine-protein phosphatase non-receptor type 11 (Homo sapiens) (UniProt Q06124); assay: Inhibition of recombinant human phosphatase (SHP-2) at a concentration of 100 uM; procedure, shortened: as §1
T2 sequence (whole entry): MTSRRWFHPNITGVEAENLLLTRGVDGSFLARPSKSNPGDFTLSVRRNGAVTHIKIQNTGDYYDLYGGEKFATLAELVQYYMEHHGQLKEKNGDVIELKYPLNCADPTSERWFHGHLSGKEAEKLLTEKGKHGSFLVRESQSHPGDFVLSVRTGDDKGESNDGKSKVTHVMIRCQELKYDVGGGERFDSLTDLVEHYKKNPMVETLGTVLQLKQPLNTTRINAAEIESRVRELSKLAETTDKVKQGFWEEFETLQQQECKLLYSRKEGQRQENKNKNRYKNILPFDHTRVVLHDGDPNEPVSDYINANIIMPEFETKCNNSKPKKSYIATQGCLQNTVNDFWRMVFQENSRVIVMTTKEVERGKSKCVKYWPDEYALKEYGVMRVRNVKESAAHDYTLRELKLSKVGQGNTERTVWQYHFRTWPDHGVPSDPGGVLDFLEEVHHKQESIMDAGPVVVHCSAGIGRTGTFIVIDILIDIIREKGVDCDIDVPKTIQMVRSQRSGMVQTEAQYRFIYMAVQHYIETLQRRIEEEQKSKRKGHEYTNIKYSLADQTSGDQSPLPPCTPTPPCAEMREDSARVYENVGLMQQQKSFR

[4] = Uptake of 2-DOG (2-deoxyglucose) into L6 myocytes in the presence of half-maximal concentration of insulin at 100 uM; type: functional, Rattus norvegicus
Procedure, shortened: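 L6 myotubes are exposed to compound at 100 µM with 10 nM insulin, a dose eliciting about 50% of maximal uptake. The initial rate of 2-[3H]deoxyglucose uptake is measured, with L-[14C]glucose marking extracellular space, and normalized to recovered lysate protein. Net insulin-dependent transport with inhibitor is expressed as a percent of that without inhibitor.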

[5] = target: Receptor-type tyrosine-protein phosphatase F (Homo sapiens) (UniProt P10586); assay: Inhibitory activity against phosphatase (LAR) at a concentration of 100 uM; procedure, shortened: as §1
Chain of Receptor-type tyrosine-protein phosphatase F (Homo sapiens) (P10586 whole entry): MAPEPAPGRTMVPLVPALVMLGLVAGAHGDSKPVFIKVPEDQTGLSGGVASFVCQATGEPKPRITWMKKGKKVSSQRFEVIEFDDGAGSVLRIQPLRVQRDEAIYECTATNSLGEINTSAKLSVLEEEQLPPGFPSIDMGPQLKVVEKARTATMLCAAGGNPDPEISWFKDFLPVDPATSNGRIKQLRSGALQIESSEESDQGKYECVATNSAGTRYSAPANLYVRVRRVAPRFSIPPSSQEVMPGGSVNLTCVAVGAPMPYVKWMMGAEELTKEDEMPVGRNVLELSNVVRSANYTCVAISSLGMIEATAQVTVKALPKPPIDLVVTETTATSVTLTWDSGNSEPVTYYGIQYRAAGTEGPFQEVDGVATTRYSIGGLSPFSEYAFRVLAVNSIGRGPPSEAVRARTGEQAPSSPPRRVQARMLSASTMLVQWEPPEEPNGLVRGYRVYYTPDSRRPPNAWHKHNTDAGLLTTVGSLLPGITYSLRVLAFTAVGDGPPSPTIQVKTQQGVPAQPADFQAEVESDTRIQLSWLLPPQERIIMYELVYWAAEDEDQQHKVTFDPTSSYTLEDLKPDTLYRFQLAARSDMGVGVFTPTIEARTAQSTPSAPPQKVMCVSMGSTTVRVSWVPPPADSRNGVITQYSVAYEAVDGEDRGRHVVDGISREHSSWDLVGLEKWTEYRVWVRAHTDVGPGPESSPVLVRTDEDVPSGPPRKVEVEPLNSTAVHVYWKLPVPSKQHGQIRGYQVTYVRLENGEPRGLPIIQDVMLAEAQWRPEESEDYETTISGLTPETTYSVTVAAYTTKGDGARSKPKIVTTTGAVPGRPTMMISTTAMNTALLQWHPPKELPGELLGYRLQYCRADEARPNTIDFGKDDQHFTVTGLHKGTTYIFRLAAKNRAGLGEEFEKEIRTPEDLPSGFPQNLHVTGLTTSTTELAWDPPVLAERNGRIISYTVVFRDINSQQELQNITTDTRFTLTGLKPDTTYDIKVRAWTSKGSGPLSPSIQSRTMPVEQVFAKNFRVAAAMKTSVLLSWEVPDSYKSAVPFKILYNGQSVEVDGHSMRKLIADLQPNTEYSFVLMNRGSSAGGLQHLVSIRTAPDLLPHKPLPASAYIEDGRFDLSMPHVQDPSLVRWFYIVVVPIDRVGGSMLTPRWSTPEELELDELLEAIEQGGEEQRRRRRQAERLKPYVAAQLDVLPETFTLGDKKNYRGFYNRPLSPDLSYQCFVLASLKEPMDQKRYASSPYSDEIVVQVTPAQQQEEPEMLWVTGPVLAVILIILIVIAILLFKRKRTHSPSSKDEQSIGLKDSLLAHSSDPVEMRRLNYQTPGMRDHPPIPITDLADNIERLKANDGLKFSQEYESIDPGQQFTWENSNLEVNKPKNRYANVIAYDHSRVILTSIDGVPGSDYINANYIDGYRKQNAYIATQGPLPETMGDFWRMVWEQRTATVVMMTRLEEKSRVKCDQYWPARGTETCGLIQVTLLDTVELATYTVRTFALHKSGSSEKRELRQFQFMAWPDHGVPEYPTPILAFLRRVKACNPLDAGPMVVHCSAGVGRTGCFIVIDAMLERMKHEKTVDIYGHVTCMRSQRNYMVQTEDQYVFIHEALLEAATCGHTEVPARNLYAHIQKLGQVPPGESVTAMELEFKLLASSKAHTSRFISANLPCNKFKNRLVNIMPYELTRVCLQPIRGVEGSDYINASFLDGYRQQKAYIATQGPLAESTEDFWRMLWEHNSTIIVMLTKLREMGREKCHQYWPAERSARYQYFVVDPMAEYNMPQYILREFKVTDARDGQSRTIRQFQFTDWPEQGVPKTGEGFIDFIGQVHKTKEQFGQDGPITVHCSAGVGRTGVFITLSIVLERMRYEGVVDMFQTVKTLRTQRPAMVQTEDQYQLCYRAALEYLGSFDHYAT

[6] = target: T1, Tyrosine-protein phosphatase non-receptor type 1 (Homo sapiens); assay: Inhibitory activity against human protein tyrosine phosphatase 1B (PTP1B) at a concentration of 100 uM; procedure, shortened: as §1

SMILES	inhibition [1]	inhibition [2]	inhibition [3]	inhibition [5]	inhibition [6]	Control Uptake [4]
CCCCCNC(=O)[C@H](Cc1ccc(OCC(=O)O)c(C(=O)O)c1)NC(=O)[C@H](Cc1ccccc1)NC(=O)CCNS(C)(=O)=O	15%	73%	25%	10%		81%
CCCCCNC(=O)[C@H](Cc1ccc(OC(C(=O)O)C(=O)O)cc1)NC(=O)[C@H](Cc1c[nH]c2ccccc12)NC(=O)OC(C)(C)C	10%	44%	9%	18%	89%	92%
CCCCCNC(=O)[C@H](Cc1ccc(OC(C(=O)O)C(=O)O)cc1)NC(=O)[C@H](Cc1ccccc1)NS(=O)(=O)Cc1ccccc1	4%	16%	10%	6%	62%	98%
CCCCCNC(=O)[C@H](Cc1ccc(OC(C(=O)O)C(=O)O)cc1)NC(=O)[C@H](Cc1c(F)c(F)c(F)c(F)c1F)NC(=O)OC(C)(C)C	5%	25%	0%	8%	80%	100%
CCCCCNC(=O)[C@H](Cc1ccc(OCC(=O)O)c(C(=O)O)c1)NC(=O)[C@H](Cc1ccccc1)NC(=O)CCNC(=O)OC(C)(C)C	19%	75%	19%	0%		88%
CCCCCNC(=O)[C@H](Cc1ccc(OCC(=O)O)c(C(=O)O)c1)NC(=O)[C@H](Cc1ccccc1)NC(=O)CSc1nc[nH]n1	36%	82%	6%	0%		80%
CCCCCNC(=O)[C@H](Cc1ccc(OCC(=O)O)c(C(=O)O)c1)NC(=O)[C@H](CCOCOC)NC(=O)OC(C)(C)C	6%	42%	6%	0%		113%
CCCCCNC(=O)[C@H](Cc1ccc(OCC(=O)O)c(C(=O)O)c1)NC(=O)[C@H](Cc1ccccc1)NC(=O)CSc1c[nH]nn1	49%	88%	5%	0%		86%
CCCCCNC(=O)[C@H](Cc1ccc(OCC(=O)O)c(C(=O)O)c1)NC(=O)[C@H](Cc1ccccc1)NC(=O)C[S+]([O-])c1nc[nH]n1 (stereo not given in full)	40%	85%	17%	0%		92%
CCCCCNC(=O)[C@H](Cc1ccc(OCC(=O)O)c(C(=O)O)c1)NC(=O)[C@H](Cc1ccccn1)NC(=O)OC(C)(C)C	10%	50%	1%	2%		106%
CCCCCNC(=O)[C@H](Cc1ccc(OCC(=O)O)c(C(=O)O)c1)NC(=O)[C@H](Cc1ccccc1)NC(=O)CCOC	37%	83%	2%	0%		89%
CCCCCNC(=O)[C@H](Cc1ccc(OCC(=O)O)c(C(=O)O)c1)NC(=O)[C@H](Cc1ccccc1)NC(=O)CCCc1ccccc1	19%	70%	17%	0%		73%
CCCCCNC(=O)[C@H](Cc1ccc(OCC(=O)O)c(C(=O)O)c1)NC(=O)[C@H](Cc1ccccc1)N1CCCC1=O	24%	71%	5%	0%		95%
CCCCCNC(=O)[C@H](Cc1ccc(OCC(=O)O)c(C(=O)O)c1)NC(=O)[C@H](COCOC)NC(=O)OC(C)(C)C	16%	51%		2%		70%
CCCCCNC(=O)[C@H](Cc1ccc(OCC(=O)O)c(C(=O)O)c1)NC(=O)[C@H](CCO)NC(=O)OC(C)(C)C	11%	45%	8%	0%		74%
CCCCCNC(=O)[C@H](Cc1ccc(OCC(=O)O)c(C(=O)O)c1)NC(=O)[C@H](C)NC(=O)OC(C)(C)C	8%	43%	5%	4%		76%
CCCCCNC(=O)[C@H](Cc1ccc(OCC(=O)O)c(C(=O)O)c1)NC(=O)[C@H](Cc1ccccc1)NC(=O)Cc1ccc(O)cc1	46%	88%	34%	7%		96%
CCCCCNC(=O)[C@H](Cc1ccc(OCC(=O)O)c(C(=O)O)c1)NC(=O)[C@H](Cc1ccccc1)NC(=O)Cc1ccccc1	45%	87%	18%	0%		73%
CCCCCNC(=O)[C@H](Cc1ccc(OCC(=O)O)c(C(=O)O)c1)NC(=O)[C@H](Cc1ccccc1)NC(C)=O	28%	77%	13%	0%		95%

Further lines, with some results ahead:

inhibition [1]	inhibition [2]	inhibition [3]	inhibition [5]	inhibition [6]	SMILES	Control Uptake [4]
3%	16%	0%	0%	83%	CCCCCNC(=O)[C@H](Cc1ccc(OC(C(=O)O)C(=O)O)cc1)NC(=O)[C@H](CSCc1ccccc1)NC(=O)OC(C)(C)C	89%
47%	88%	38%	0%		CCCCCNC(=O)[C@H](Cc1ccc(OCC(=O)O)c(C(=O)O)c1)NC(=O)[C@H](Cc1ccccc1)NC(=O)Cc1c[nH]c2ccccc12	73%
32%	81%	5%	0%		CCCCCNC(=O)[C@H](Cc1ccc(OCC(=O)O)c(C(=O)O)c1)NC(=O)[C@H](Cc1ccc(O)cc1)NC(=O)OC(C)(C)C	115%
11%	41%	4%	1%		CCCCCNC(=O)[C@H](Cc1ccc(OCC(=O)O)c(C(=O)O)c1)NC(=O)[C@H](CO)NC(=O)OC(C)(C)C	84%
23%	78%	27%	0%		CCCCCNC(=O)[C@H](Cc1ccc(OCC(=O)O)c(C(=O)O)c1)NC(=O)[C@H](Cc1ccccc1)NC(=O)CCCO	108%
			0%		CCCCCNC(=O)[C@H](Cc1ccc(OCC(=O)O)c(C(=O)O)c1)NC(=O)[C@H](Cc1ccccc1)NC(=O)OC(C)(C)C	108%
39%	85%	20%	6%		CCCCCNC(=O)[C@H](Cc1ccc(OCC(=O)O)c(C(=O)O)c1)NC(=O)[C@H](Cc1ccccc1)NC(=O)Cc1ccc(C)cc1	77%
43%	86%	32%	6%		CCCCCNC(=O)[C@H](Cc1ccc(OCC(=O)O)c(C(=O)O)c1)NC(=O)[C@H](Cc1ccccc1)NC(=O)Cc1cccc(O)c1	108%
